Experimental data reported in ChEMBL document CHEMBL3045436, “Synthesis and antiviral activities of antofine analogues with different C-6 substituent groups” (2013).

Key:
Format in all cases: functional
Tobacco mosaic virus [1] = assay: Antiviral activity against Tobacco mosaic virus (TMV) in tobacco plant leaf assessed as curative effect at 500 ug/ml after 3 to 4 days
How it was run: (§1)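 Whole plants of N. tabacum var. Xanthi nc at the same leaf age. Whole leaves dip-inoculated with TMV (6.0 × 10−3 mg/mL), then washed with water and dried. Compound smeared on the left half-leaf, solvent on the right as control. Local lesions counted 3−4 days after inoculation, three replicates. Inhibition % calculated from mean lesion numbers versus control.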

Tobacco mosaic virus [2] = assay: Antiviral activity against Tobacco mosaic virus (TMV) in tobacco leaf juice at 500 ug/ml after 72 hr by half-leaf method
How it was run: (§2)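 Detached leaf (half-leaf) assay in Nicotiana tabacum var. Xanthi nc, 5−6 growth stage. Whole leaf inoculated with TMV (5.88 × 10−2 μg/mL) by juice-leaf rubbing, then cut in half along the main vein. One half soaked 20 min in compound solution, the other in double-distilled water. Halves cultured 72 h at 25 °C. At least three replicates. Inhibition % = (control − treated mean local lesions)/control × 100.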

Tobacco mosaic virus [3] = assay: Antiviral activity against Tobacco mosaic virus (TMV) in tobacco plant leaf assessed as protection effect at 500 ug/ml after 3 to 4 days
How it was run: (§3)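 Compound smeared on the left half of growing N. tabacum var. Xanthi nc leaves of the same age, solvent on the right half as control. Leaves inoculated with TMV 12 h later. Local lesions counted 3−4 days after inoculation, three replicates. Inhibition % = (control − treated mean lesions)/control × 100.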

Tobacco mosaic virus [4] = assay: Antiviral activity against Tobacco mosaic virus (TMV) in tobacco leaf juice at 100 ug/ml after 72 hr by half-leaf method; how it was run: as §2
Tobacco mosaic virus [5] = assay: Antiviral activity against Tobacco mosaic virus (TMV) in tobacco plant leaf assessed as inactivation effect at 100 ug/ml after 3 to 4 days
How it was run: (§4)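 TMV mixed with an equal volume of compound solution for 30 min. The mixture was inoculated on the left half of N. tabacum var. Xanthi nc leaves, and virus mixed with solvent on the right half as control. Local lesions recorded 3−4 days after inoculation, three replicates. Inhibition % calculated from mean lesion numbers versus control.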

Tobacco mosaic virus [6] = assay: Antiviral activity against Tobacco mosaic virus (TMV) in tobacco plant leaf assessed as curative effect at 100 ug/ml after 3 to 4 days; how it was run: as §1
Tobacco mosaic virus [7] = assay: Antiviral activity against Tobacco mosaic virus (TMV) in tobacco plant leaf assessed as protection effect at 100 ug/ml after 3 to 4 days; how it was run: as §3
Tobacco mosaic virus [8] = assay: Antiviral activity against Tobacco mosaic virus (TMV) in tobacco plant leaf assessed as inactivation effect at 500 ug/ml after 3 to 4 days; how it was run: as §4

| Compound | inhibition at 500 µg/mL (Tobacco mosaic virus [1]) | inhibition at 500 µg/mL (Tobacco mosaic virus [2]) | inhibition at 500 µg/mL (Tobacco mosaic virus [3]) | inhibition at 100 µg/mL (Tobacco mosaic virus [4]) | inhibition at 100 µg/mL (Tobacco mosaic virus [5]) | inhibition at 100 µg/mL (Tobacco mosaic virus [6]) | inhibition at 100 µg/mL (Tobacco mosaic virus [7]) | inhibition at 500 µg/mL (Tobacco mosaic virus [8]) |
| --- | --- | --- | --- | --- | --- | --- | --- | --- |
| COc1cc2c3c(c4ccc(O)cc4c2cc1OC)CN1CCC[C@H]1C3 | 49.6% | 52.2% | 43.2% | 21.3% | 17.8% | 23.2% | 19.5% | 46.2% |
| COc1cc2c3c(c4ccc(OCCO)cc4c2cc1OC)CN1CCC[C@@H]1C3 | 74.2% | 78.2% | 71.6% | 47.5% | 40.9% | 42.8% | 39.5% | 70.4% |
| COc1cc2c3c(c4ccc(OCCO)cc4c2cc1OC)CN1CCC[C@H]1C3 | 44% | 43.9% | 42.3% | 10% | 12% | 18.6% | 10.5% | 40.5% |
| COc1cc2c3c(c4ccc(OC(C)=O)cc4c2cc1OC)CN1CCC[C@H]1C3 | 59.4% | 68.7% | 54.2% | 30.6% | 19.3% | 22.4% | 16.2% | 58.5% |
| CCOc1ccc2c3c(c4cc(OC)c(OC)cc4c2c1)C[C@H]1CCCN1C3 | 49.7% | 50% | 40.2% | 32.5% | 28.5% | 27.2% | 10.4% | 43.7% |
| CCOc1ccc2c3c(c4cc(OC)c(OC)cc4c2c1)C[C@@H]1CCCN1C3 | 51.1% | 56.2% | 48% | 25.6% | 23% | 24.3% | 28.5% | 53.2% |
| C#CCOc1ccc2c3c(c4cc(OC)c(OC)cc4c2c1)C[C@H]1CCCN1C3 | 59.3% | 61.2% | 58.6% | 43.7% | 38.9% | 36.1% | 39.7% | 52.8% |
| C#CCOc1ccc2c3c(c4cc(OC)c(OC)cc4c2c1)C[C@@H]1CCCN1C3 | 74.9% | 75% | 71.6% | 48.6% | 42.4% | 45.5% | 40.9% | 70% |
| COc1cc2c3c(c4ccc(OCC#N)cc4c2cc1OC)CN1CCC[C@@H]1C3 | 75.1% | 79.3% | 74.5% | 40% | 38.7% | 44.1% | 42.3% | 72.3% |
| COc1cc2c3c(c4ccc(OCC#N)cc4c2cc1OC)CN1CCC[C@H]1C3 | 57.8% | 60% | 54.3% | 31.5% | 27.9% | 30.4% | 26.3% | 58.2% |
| COc1cc2c3c(c4ccc(O)cc4c2cc1OC)CN1CCC[C@@H]1C3 | 72.4% | 70.5% | 60.4% | 40% | 33.5% | 42% | 35.4% | 65.3% |
| COc1ccc2c3c(c4cc(OC)c(OC)cc4c2c1)C[C@H]1CCCN1C3 [(-)-ANTOFINE] | 62.5% | 65.8% | 55.7% | 30.4% | 29.4% | 33.4% | 32.3% | 58% |
| COc1ccc2c3c(c4cc(OC)c(OC)cc4c2c1)C[C@@H]1CCCN1C3 [HYPOESTESTATIN 1] | 56.4% | 60.2% | 51.1% | 30.5% | 26.7% | 28.4% | 37.2% | 55.5% |
| CNCC(=O)N[C@@H](CO)C(=O)N[C@H]1[C@H](O)[C@@H](O)[C@H](n2ccc(N)nc2=O)O[C@@H]1C(N)=O [NINGNANMYCIN] | 58.7% | 69.3% | 57.9% | 26.8% | 25% | 23.1% | 38.4% | 54.2% |
